# Results from article PMC13170702 (Nuclear medicine and biology, 2025).
# How the values were obtained:
# [1] = organ radiation dose estimates, both OLINDA software versions; type: in vivo, human
# Summary of the method: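 Per-participant organ doses from OLINDA 1.1 (ICRP-60) and 2.0 (ICRP-103) were pooled by sex as mean ± SD (n = 4 per sex), in mGy/MBq; effective dose in mSv/MBq. Males and females were compared at p < 0.05. Kidney dose per MBq was related to injected activity and benchmarked against FDA 21CFR361 single-study limits (30 mSv whole body; 50 mGy other organs).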
# [2] = i.v., low molar activity tracer, PET-CT; cited from earlier work
# healthy volunteers = assay: first-in-human adverse event monitoring in healthy volunteers; type: in vivo
# Summary of the method: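 Participants were aged 56–75 (four male, four female). Tracer was given as an i.v. bolus (1–2 min) via a cephalic-vein catheter, supine, before 94 min of PET-MR over three sessions ending at 214 min. Adverse events were watched for continuously during scans, breaks and afterwards. Vital signs and ECG were taken ~60 min post-imaging, then physician/nurse review before discharge and off-site follow-up at 24–48 h. Later events were self-reported.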
# [3] = whole-body PET-MR biodistribution and TIAC determination; type: in vivo, human
# Summary of the method: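 Tracer 70.3–355 MBq was given as an i.v. bolus; whole-body PET-MR used 6 bed positions. WB1–WB5 ran 0–34 min (1 min/bed), WB6–7 35–60 min (2 min/bed), WB8 80–104 min and WB9 180–214 min (4 min/bed). Voiding and water were allowed in breaks. SUV was read from AMIDE VOIs at early times (<1 h). Decay-corrected %IA per organ VOI over time was fitted by the exponential model (OLINDA/EXM 1.1) for TIACs.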
# [4] = range of sex means from both software versions
structure (smiles),measurement,setting,value
"COC(=O)[C@@H](N)CC(=O)Nc1ccc2c(c1)Cc1cc([18F])ccc1-2 [[^18F]RP-115, methyl N^4-(7-[^18F]fluoro-9H-fluoren-2-yl)asparaginate]",kidney dose per injected activity used for the limit,[1]; 0.237 mGy/MBq × 211 MBq = 50 mGy,0.237 mGy/MBq
same,renal estimated radiation dose,"[1]; Males 1–2 and Female 2, 289–355 MBq given",> 50 mSv
same,ratio of estimated kidney dose to radioactivity given,[1]; Males 1–2 and Female 4,> 0.21 mGy/MBq
same,critical organ,"[1]; highest mean absorbed dose, primary route of elimination",kidneys
same,"estimated absorbed doses, remaining organs and tissues and Effective dose","[1]; organs other than kidneys, liver, small intestine",< 0.035 mGy/MBq
same,kidneys mean absorbed estimated radiation dose,[1]; [4],0.142 to 0.214 mGy/MBq
same,liver mean absorbed dose,[1]; [4],0.0392 to 0.0449 mGy/MBq
same,CNS activity uptake (SUV),[2],> 1
same,adverse events / pharmacological effects,"healthy volunteers; 70.3–355 MBq i.v. bolus, n=8, ≤48 h and up to 1 year",no adverse events (AE) or clinically detectable pharmacological effects
same,tolerability,"healthy volunteers; 70.3–355 MBq i.v., n=8, PET-MR scanning protocol",well tolerated
same,"SUV, brain and spinal tissues",[3]; 27–34 min after injection,> 1
same,"SUV, major organs, CNS and peripheral tissues",[3]; 27–34 min after injection,> 1
same,"TIAC, Brain",[3]; F1 (189 MBq),0.084 MBq-h/MBq
same,"TIAC, Gallbladder wall",[3]; F1 (189 MBq),0.0031 MBq-h/MBq
same,"TIAC, Heart contents",[3]; F1 (189 MBq),0.00463 MBq-h/MBq
same,"TIAC, Heart wall",[3]; F1 (189 MBq),0.0155 MBq-h/MBq
same,"TIAC, Kidneys",[3]; F1 (189 MBq),0.25 MBq-h/MBq
same,"TIAC, Liver",[3]; F1 (189 MBq),0.209 MBq-h/MBq
same,"TIAC, Lungs",[3]; F1 (189 MBq),0.274 MBq-h/MBq
same,"TIAC, Pancreas",[3]; F1 (189 MBq),0.00899 MBq-h/MBq
same,"TIAC, Remainder",[3]; F1 (189 MBq),1.28 MBq-h/MBq
same,"TIAC, Small intestine",[3]; F1 (189 MBq),0.0843 MBq-h/MBq
same,"TIAC, Spleen",[3]; F1 (189 MBq),0.0284 MBq-h/MBq
same,"TIAC, Thymus",[3]; F1 (189 MBq),0.00372 MBq-h/MBq
same,"TIAC, Thyroid",[3]; F1 (189 MBq),0.00052 MBq-h/MBq
same,"TIAC, Urinary bladder contents",[3]; F1 (189 MBq),0.138 MBq-h/MBq
same,"TIAC, Uterus/Uterine wall",[3]; F1 (189 MBq),0.00432 MBq-h/MBq
same,"TIAC, Brain","[3]; F2, no voiding (355 MBq)",0.075 MBq-h/MBq
same,"TIAC, Gallbladder wall","[3]; F2, no voiding (355 MBq)",0.00204 MBq-h/MBq
same,"TIAC, Heart contents","[3]; F2, no voiding (355 MBq)",0.00054 MBq-h/MBq
same,"TIAC, Heart wall","[3]; F2, no voiding (355 MBq)",0.0118 MBq-h/MBq
same,"TIAC, Kidneys","[3]; F2, no voiding (355 MBq)",0.391 MBq-h/MBq
same,"TIAC, Liver","[3]; F2, no voiding (355 MBq)",0.202 MBq-h/MBq
same,"TIAC, Lungs","[3]; F2, no voiding (355 MBq)",0.31 MBq-h/MBq
same,"TIAC, Pancreas","[3]; F2, no voiding (355 MBq)",0.00377 MBq-h/MBq
same,"TIAC, Small intestine","[3]; F2, no voiding (355 MBq)",0.0474 MBq-h/MBq
same,"TIAC, Spleen","[3]; F2, no voiding (355 MBq)",0.00188 MBq-h/MBq
same,"TIAC, Thymus","[3]; F2, no voiding (355 MBq)",0.00178 MBq-h/MBq
same,"TIAC, Thyroid","[3]; F2, no voiding (355 MBq)",0.0047 MBq-h/MBq
same,"TIAC, Urinary bladder contents","[3]; F2, no voiding (355 MBq)",0.127 MBq-h/MBq
same,"TIAC, Uterus/Uterine wall","[3]; F2, no voiding (355 MBq)",0.0564 MBq-h/MBq
same,"TIAC, Brain",[3]; F3 (117 MBq),0.0606 MBq-h/MBq
same,"TIAC, Gallbladder wall",[3]; F3 (117 MBq),0.00328 MBq-h/MBq
same,"TIAC, Heart contents",[3]; F3 (117 MBq),0.00112 MBq-h/MBq
same,"TIAC, Heart wall",[3]; F3 (117 MBq),0.0131 MBq-h/MBq
same,"TIAC, Kidneys",[3]; F3 (117 MBq),0.266 MBq-h/MBq
same,"TIAC, Liver",[3]; F3 (117 MBq),0.262 MBq-h/MBq
same,"TIAC, Lungs",[3]; F3 (117 MBq),0.186 MBq-h/MBq
same,"TIAC, Pancreas",[3]; F3 (117 MBq),0.00504 MBq-h/MBq
same,"TIAC, Remainder",[3]; F3 (117 MBq),1.44 MBq-h/MBq
same,"TIAC, Small intestine",[3]; F3 (117 MBq),0.0667 MBq-h/MBq
same,"TIAC, Spleen",[3]; F3 (117 MBq),0.011 MBq-h/MBq
same,"TIAC, Thymus",[3]; F3 (117 MBq),0.00146 MBq-h/MBq
same,"TIAC, Thyroid",[3]; F3 (117 MBq),0.00131 MBq-h/MBq
same,"TIAC, Urinary bladder contents",[3]; F3 (117 MBq),0.00659 MBq-h/MBq
same,"TIAC, Uterus/Uterine wall",[3]; F3 (117 MBq),0.0115 MBq-h/MBq
same,"TIAC, Brain",[3]; F4 (167 MBq),0.0781 MBq-h/MBq
same,"TIAC, Gallbladder wall",[3]; F4 (167 MBq),0.00062 MBq-h/MBq
same,"TIAC, Heart contents",[3]; F4 (167 MBq),0.0015 MBq-h/MBq
same,"TIAC, Heart wall",[3]; F4 (167 MBq),0.0212 MBq-h/MBq
same,"TIAC, Kidneys",[3]; F4 (167 MBq),0.245 MBq-h/MBq
same,"TIAC, Liver",[3]; F4 (167 MBq),0.192 MBq-h/MBq
same,"TIAC, Lungs",[3]; F4 (167 MBq),0.231 MBq-h/MBq
same,"TIAC, Pancreas",[3]; F4 (167 MBq),0.0053 MBq-h/MBq
same,"TIAC, Remainder",[3]; F4 (167 MBq),1.22 MBq-h/MBq
same,"TIAC, Small intestine",[3]; F4 (167 MBq),0.126 MBq-h/MBq
same,"TIAC, Spleen",[3]; F4 (167 MBq),0.0057 MBq-h/MBq
same,"TIAC, Thymus",[3]; F4 (167 MBq),0.0021 MBq-h/MBq
same,"TIAC, Thyroid",[3]; F4 (167 MBq),0.0009 MBq-h/MBq
same,"TIAC, Urinary bladder contents",[3]; F4 (167 MBq),0.0319 MBq-h/MBq
same,"TIAC, Uterus/Uterine wall",[3]; F4 (167 MBq),0.0133 MBq-h/MBq
same,"TIAC, Brain",[3]; M1 (326 MBq),0.0947 MBq-h/MBq
same,"TIAC, Gallbladder wall",[3]; M1 (326 MBq),0.00525 MBq-h/MBq
same,"TIAC, Heart contents",[3]; M1 (326 MBq),0.00354 MBq-h/MBq
same,"TIAC, Heart wall",[3]; M1 (326 MBq),0.0301 MBq-h/MBq
same,"TIAC, Kidneys",[3]; M1 (326 MBq),0.351 MBq-h/MBq
same,"TIAC, Liver",[3]; M1 (326 MBq),0.34 MBq-h/MBq
same,"TIAC, Lungs",[3]; M1 (326 MBq),0.322 MBq-h/MBq
same,"TIAC, Pancreas",[3]; M1 (326 MBq),0.0022 MBq-h/MBq
same,"TIAC, Remainder",[3]; M1 (326 MBq),1.27 MBq-h/MBq
same,"TIAC, Small intestine",[3]; M1 (326 MBq),0.161 MBq-h/MBq
same,"TIAC, Spleen",[3]; M1 (326 MBq),0.0528 MBq-h/MBq
same,"TIAC, Thymus",[3]; M1 (326 MBq),0.00576 MBq-h/MBq
same,"TIAC, Thyroid",[3]; M1 (326 MBq),0.0007 MBq-h/MBq
same,"TIAC, Urinary bladder contents",[3]; M1 (326 MBq),0.00668 MBq-h/MBq
same,"TIAC, Brain",[3]; M2 (289 MBq),0.0531 MBq-h/MBq
same,"TIAC, Gallbladder wall",[3]; M2 (289 MBq),0.0017 MBq-h/MBq
same,"TIAC, Heart contents",[3]; M2 (289 MBq),0.0248 MBq-h/MBq
same,"TIAC, Heart wall",[3]; M2 (289 MBq),0.202 MBq-h/MBq
same,"TIAC, Kidneys",[3]; M2 (289 MBq),0.424 MBq-h/MBq
same,"TIAC, Liver",[3]; M2 (289 MBq),0.19 MBq-h/MBq
same,"TIAC, Lungs",[3]; M2 (289 MBq),0.0012 MBq-h/MBq
same,"TIAC, Pancreas",[3]; M2 (289 MBq),0.111 MBq-h/MBq
same,"TIAC, Remainder",[3]; M2 (289 MBq),1.37 MBq-h/MBq
same,"TIAC, Small intestine",[3]; M2 (289 MBq),0.00196 MBq-h/MBq
same,"TIAC, Spleen",[3]; M2 (289 MBq),0.0158 MBq-h/MBq
same,"TIAC, Thymus",[3]; M2 (289 MBq),0.0013 MBq-h/MBq
same,"TIAC, Thyroid",[3]; M2 (289 MBq),0.00039 MBq-h/MBq
same,"TIAC, Urinary bladder contents",[3]; M2 (289 MBq),0.017 MBq-h/MBq
same,"TIAC, Brain",[3]; M3 (70.3 MBq),0.0611 MBq-h/MBq
same,"TIAC, Gallbladder wall",[3]; M3 (70.3 MBq),0.00199 MBq-h/MBq
same,"TIAC, Heart contents",[3]; M3 (70.3 MBq),0.0027 MBq-h/MBq
same,"TIAC, Heart wall",[3]; M3 (70.3 MBq),0.0297 MBq-h/MBq
same,"TIAC, Kidneys",[3]; M3 (70.3 MBq),0.286 MBq-h/MBq
same,"TIAC, Liver",[3]; M3 (70.3 MBq),0.249 MBq-h/MBq
same,"TIAC, Lungs",[3]; M3 (70.3 MBq),0.298 MBq-h/MBq
same,"TIAC, Pancreas",[3]; M3 (70.3 MBq),0.00353 MBq-h/MBq
same,"TIAC, Remainder",[3]; M3 (70.3 MBq),1.29 MBq-h/MBq
same,"TIAC, Small intestine",[3]; M3 (70.3 MBq),0.0651 MBq-h/MBq
same,"TIAC, Spleen",[3]; M3 (70.3 MBq),0.0218 MBq-h/MBq
same,"TIAC, Thymus",[3]; M3 (70.3 MBq),0.00217 MBq-h/MBq
same,"TIAC, Thyroid",[3]; M3 (70.3 MBq),0.00057 MBq-h/MBq
same,"TIAC, Urinary bladder contents",[3]; M3 (70.3 MBq),0.0429 MBq-h/MBq
same,"TIAC, Brain",[3]; M4 (153 MBq),0.078 MBq-h/MBq
same,"TIAC, Gallbladder wall",[3]; M4 (153 MBq),0.00356 MBq-h/MBq
same,"TIAC, Heart contents",[3]; M4 (153 MBq),0.0033 MBq-h/MBq
same,"TIAC, Heart wall",[3]; M4 (153 MBq),0.0276 MBq-h/MBq
same,"TIAC, Kidneys",[3]; M4 (153 MBq),0.332 MBq-h/MBq
same,"TIAC, Liver",[3]; M4 (153 MBq),0.229 MBq-h/MBq
same,"TIAC, Lungs",[3]; M4 (153 MBq),0.214 MBq-h/MBq
same,"TIAC, Pancreas",[3]; M4 (153 MBq),0.00723 MBq-h/MBq
same,"TIAC, Remainder",[3]; M4 (153 MBq),1.39 MBq-h/MBq
same,"TIAC, Small intestine",[3]; M4 (153 MBq),0.12 MBq-h/MBq
same,"TIAC, Spleen",[3]; M4 (153 MBq),0.0354 MBq-h/MBq
same,"TIAC, Thymus",[3]; M4 (153 MBq),0.00492 MBq-h/MBq
same,"TIAC, Thyroid",[3]; M4 (153 MBq),0.00105 MBq-h/MBq
same,"TIAC, Urinary bladder contents",[3]; M4 (153 MBq),0.0178 MBq-h/MBq
